The RNAGym collection of RNA variant scans (doi:10.1126/science.aae0568)
Fewer inactive variants are shown than the library holds.

B1: tRNA (parent)
chain: GUUCCGUUGGCGUAAUGGUAACGCGUCUCCCUCCUAAGGAGAAGACUGCGGGUUCGAGUCCCGUACGGAACG

Variants of: B1
Assay: yeast fitness relative to wild type (ratio to wild type); higher = fitter; tRNA-Arg(CCU), competitive growth, 37 C, YPD
Method in brief: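 Variants of the tRNA-Arg(CCU) gene were chemically synthesised with a 3% per-site mutation rate across 69 sites and placed at the native genomic locus in Saccharomyces cerevisiae. Six parallel replicates of the pooled strains were competed in YPD at 37°C for 24 hours, and gene amplicons from the start and end populations were read by 100-nucleotide paired-end sequencing. Darwinian fitness relative to wild type was derived from changes in genotype frequencies. Genotypes required ≥ 100 starting reads, and estimates < 0.5 were set to 0.5.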

| Variant | yeast fitness |
| --- | --- |
| GUUCCGUUGGUGAAAUGGUAACGCAUCACCAUCCUAAGGAGACGACUGCGGGUUCGAGUGGUGUACGGAACG [C11U U13A G25A U28A C31A A43C C60G C61G C62U] | 0.581 |
| GUUCCGUUGGUGAAAUGGUAACGCGUCUCCCUCCUAAGGAGAAGAGUGCGGGUUCGAGUCCGGUACGGAACG [C11U U13A C46G C62G] | ≤ 0.5 |
| GUUCCGUUGGUGCAAUGGUAACGCGUCCCCCUCCUAAGGAGUAGACUGCGGGUUAAAGUCCCGUACGGAACG [C11U U13C U28C A42U C55A G56A] | ≤ 0.5 |
| GUUCCGUUGGUGUAAUGGUAACGCGUCUCCCUCCUAAGGAGAAGACUGCGGGUUCAAGUCCCGUACGGAACG [C11U G56A] | 0.901 |
| GUUCCGUUGGUGUAAUGGUAACGCGUCUCCCUCCUAAGGAGAAGACUGCAGGUUCGAGUCCCGUACGGAUCG [C11U G50A A70U] | 0.702 |
| GUUCCGUUGGUGAAAAGGUAACGCGUCUCCCUCCUAAGGAGAAGACUGCGGGUACGAGUCCCGUACGGAACG [C11U U13A U16A U54A] | 0.711 |
| GUUCCGUUGGUGUAAUGGUAACGCGUCUCCCUCCUAAGGAGAAGACUACGCGUUCGAGUACCGCACGGAACG [C11U G48A G51C C60A U64C] | 0.887 |
| GUUCCGUUGGUGUAAUGGUAACGCGUCUCCCUCCUAAGGAGAAGACUGCGCGUUCGAGGCCCGUACGGAACG [C11U G51C U59G] | 0.534 |
| GUUCCGUUGGUGUAAUGGUAACGCGUCUCCCUCCUAAGGAGAAGACUUCGGGUUCGAGUCCCGUACGGAACG [C11U G48U] | 0.853 |
| GUUCCGUUGGUGUAAUGGUAACGCGUCUCCCUCCUAAGGAGAAGACUCCGGGUUCGAGUCCCGUACGGAACG [C11U G48C] | 0.882 |
| GUUCCGUUGGUGUAAUGGUAACGCGUCUCCCUCCUAAGGAGAAGACUGCGGGUUCGAGUCCCGUACAGAACG [C11U G67A] | 0.816 |
| GUUCCGUUGGUGUAAUGGUAACGCGUCUCCCUCCUAAGGAGAAGACUGCGGGUUCGAGUCCCGUACUGAACG [C11U G67U] | 0.846 |
| GUUCCGUUGGUGCAAUGGUAACGAGUCUCCCUCCUAAGGAGAAGACAGCGGGUUCGAGUCCCGUACGGAACG [C11U U13C C24A U47A] | ≤ 0.5 |
| GUUCCGUUGGUGUAAUGGUAACGCGUCUCCCUCCUAAGGAGAAGACUGCGCGUUCGAGUCCCGUACGGAACG [C11U G51C] | 0.718 |
| GUUCCGUUGGUGUAAUGGUAACGCGUCUCCCUCCUAAGGAGAAGACUGCAGGUUCGAGUCCCGUACGGCACG [C11U G50A A69C] | 0.522 |
| GUUCCGUUGGUGUAAUGGUAACGCGUCUCCCUCCUAAGGAGAAGACUGCAGGUUCGAGUCCCGUAAGGAACG [C11U G50A C66A] | ≤ 0.5 |
| GUUCCGUUGGUGCAAUGGUAACGCGUCUUCCUCCUACGGAGAAGACUGCGGGUACGAGUCCUGUACGAAACG [C11U U13C C29U A37C U54A C62U G68A] | ≤ 0.5 |
| GUUCCGUUGGUGAAAUGGUAACGCGUCUCCCUCCUAAGGAGAAGACUACGGGUUCGAGUCCCGUACGGAACG [C11U U13A G48A] | 0.59 |
| GUUCCGUUGGUGUAAAGGUAACGCGUCUCCCUCCUAAGGAGAAGACUGCGGGUUCGAGUCCCGUACGGAACG [C11U U16A] | 0.819 |

| Variant | yeast fitness |
| --- | --- |
| GUUCCGUUGGUGAAAUGGUAACGCGUCUCCCUCCUAAGGCGAAGACUGCGGGUUCGAGUCCCGCACGGAACG [C11U U13A A40C U64C] | ≤ 0.5 |
| GUUCCGUUGGUGUAAUGGUAACGCGUCUCCCUCCUAAGGAGAAGACUGCGGGUUCAAGUCCCGUACUGAACG [C11U G56A G67U] | 0.526 |
| GUUCCGUUGGUGAAAUGGUAAGGAGUCUCCCUCCUAAGGAGAAGAGUGCGGGUUUGAGUCCCGUACGGAACG [C11U U13A C22G C24A C46G C55U] | ≤ 0.5 |
| GUUCCGUUGGUGUAAUGGUAACGCGUCUCCCUCCUAAGGAGAAGACUGCGGGUUCGACUCCCGUACGGAACG [C11U G58C] | 0.925 |
| GUUCCGUUGGUGCAAUGGUAACGCGUCUCCCUCCUAAGGAGACGACUGCGGGUUCGAGUCCCGUACGGAACG [C11U U13C A43C] | 0.682 |
| GUUCCGUUGGUGUAAUGGUAACGCGUCUCCCUCCUAAGGAGAAGACUGCCGGUUCGAGUCUCGUACGGAACG [C11U G50C C61U] | 0.581 |
| GUUCCGUUGGUGUAAUGGUAACGCGUCUCCCUCCUAAGGAGAAGACUACGCGUUCGAGUCACGUCCGGAACG [C11U G48A G51C C61A A65C] | ≤ 0.5 |
| GUUCCGUUGGUGUAAUGGUAACGCGUCUCCCUCCUAAGGAGAAGACUGCGGGUUCGAGUCCCGUACAGUACG [C11U G67A A69U] | 0.652 |
| GUUCCGUUGGUGUAAUGGUAACGCGUCUCCCUCCUAAGGAGAAGACUGCAGGUUCAAGUCCCGUACGGAACG [C11U G50A G56A] | 0.781 |
| GUUCCGUUGGUGCAGUGGUAACGCGUCUCCCUCCUAAGGAGAAGAAUGCGGGUUCGAGUCCCGUACGGAACG [C11U U13C A15G C46A] | 0.631 |
| GUUCCGUUGGUGUAAUGGUAACGCGUCUCCCUCCUAAGGAGAAGACUGCAGGUUCGAGUCCCAUUCGGAACG [C11U G50A G63A A65U] | ≤ 0.5 |
| GUUCCGUUGGUGGAAUGGAAAGGCAUCUCCCUCCUAAGGAGAAGACUGCGGGUUCGAGUCCCGUACGGUACG [C11U U13G U19A C22G G25A A69U] | ≤ 0.5 |
| GUUCCGUUGGUGUAAAGGUAAAGGGUCUCCCUCCUAAGGAGAAGUCAGCGGGUUCGAGUCCCGUACGGAACG [C11U U16A C22A C24G A45U U47A] | ≤ 0.5 |
| GUUCCGUUGGUGAAAUGGUAACGCGUCUCCCUCCUAAGGAGAAGACUGCGGGUUCGUGUCCCGGGCGGAACG [C11U U13A A57U U64G A65G] | ≤ 0.5 |
| GUUCCGUUGGUGUAAUGGUAACGCGUCUCCCUCCUAAGGAGAAGACUGCGGGUUCGAGUCCCGUACGAAACG [C11U G68A] | 0.878 |
| GUUCCGUUGGUGCAAUGGUAACGCGUCUUCCUCCUACGGAGAAGAAUGCGGGUUCGAGUCCCGUACGGAACG [C11U U13C C29U A37C C46A] | ≤ 0.5 |
| GUUCCGUUGGUGUAAUGGUAACGCGUCUCCCUCCUAAGGAGAAGACUGCGGCUUCGAGUCCCGUACGGAACG [C11U G52C] | 0.707 |
| GUUCCGUUGGUGUAAUGGUAACGCGUCUCCCUCCUAAGGAGAAGACUGCGGAUUCGAGUCCCGUACGGAACG [C11U G52A] | 0.827 |
| GUUCCGUUGGUGUAAUGGUAACGCGUCUCCCUCCUAAGGAGAAGACUGCAGGUUCGAGUCCCGUACGGAACG [C11U G50A] | 0.81 |
